Measured values as given in ChEMBL document CHEMBL4732208, “Discovery of novel N-alkylcytidines as promising antimicrobial agents” (Eur J Med Chem, 2021).
≈ marks a conversion by molar mass, not a printed value. Calls of active or inactive are those of the source. No cut-off for these calls is given here.

Key:
Aspergillus creber = test: Antifungal activity against Aspergillus-creber SRX7729180 STG-57 assessed as reduction in fungal growth at 0.1 to 3.5 mM measured for 24 days by drop dilution assay relative to control; type: functional; details: dose 0.1-3.5 mM, time 24.0 day
Outline: (§1)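 Drop-dilution method. Suspension plated on CDA with or without compound (screening range 0.1–3.5 mM); 5-fluorocytosine positive control. Incubated at 26 °C. Inhibition % = (Dc−Dt)/Dc × 100 from colony diameters; triplicate, repeated at least twice.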

Aspergillus versicolor [1] = test: Antifungal activity against Aspergillus versicolor SRX7729182 STG-25G assessed as reduction in fungal growth at 0.1 to 3.5 mM measured for 24 days by drop dilution assay relative to control; type: functional; details: dose 0.1-3.5 mM, time 24.0 day; outline: as §1
[2] = Antifungal activity against Cladosporium-halotolerans SRX7729178 STG-52B assessed as reduction in fungal growth at 3 mM measured upto 48 days by drop dilution assay relative to control; type: functional; details: time day <=48
Outline: (§2)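 Incubated up to 48 days at 26 °C. Colony diameters read every 3 days (days 6–48). Growth inhibition = (Dc−Dt)/Dc × 100 versus control. Inoculum 5 × 10⁵ CFU. Triplicate, repeated at least twice.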

[3] = system: Mycolicibacterium smegmatis; test: Antibacterial activity against Mycobacterium smegmatis VKPM Ac-1339; type: functional
Outline: (§3)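 Strains grown in modified Gause's nutrient medium N 2, inoculum 10⁶ cells/ml. Test compound dissolved in 50% aqueous methanol, added at ten volume percent of the medium. Growth controls: medium without additions, medium with solvent mixture, and clinical antibiotics (amikacin, ciprofloxacin, isoniazid, rifampicin, oxacillin, vancomycin).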

Microascus paisii = test: Antifungal activity against Microascus-paisii SRX7729192 STG-103 assessed as reduction in fungal growth at 0.1 to 3.5 mM measured for 24 days by drop dilution assay relative to control; type: functional; details: dose 0.1-3.5 mM, time 24.0 day; outline: as §1
Staphylococcus aureus [4] = test: Antibacterial activity against Staphylococcus aureus FDA 209 P; type: functional; outline: as §3
Micrococcus luteus = test: Antibacterial activity against Micrococcus luteus NCTC 8340; type: functional; outline: as §3
Aspergillus amoenus = test: Antifungal activity against Aspergillus-amoenus SRX7729194 STG-106 assessed as reduction in fungal growth at 0.1 to 3.5 mM measured for 24 days by drop dilution assay relative to control; type: functional; details: dose 0.1-3.5 mM, time 24.0 day; outline: as §1
[5] = Antifungal activity against Aspergillus-creber SRX7729180 STG-57 assessed as reduction in fungal growth at 3 mM measured upto 48 days by drop dilution assay relative to control; type: functional; details: time day <=48; outline: as §2
[6] = system: Simplicillium lamellicola; test: Antifungal activity against Simplicillium lamellicola SRX772919 STG-96 assessed as reduction in fungal growth at 3 mM measured upto 48 days by drop dilution assay relative to control; type: functional; details: time day <=48; outline: as §2
Aspergillus [7] = test: Antifungal activity against Aspergillus SRX7729186 STG-93W assessed as reduction in fungal growth at 0.1 to 3.5 mM measured for 24 days by drop dilution assay relative to control; type: functional; details: dose 0.1-3.5 mM, time 24.0 day; outline: as §1
[8] = system: Cladosporium halotolerans; test: Antifungal activity against Cladosporium-halotolerans SRX7729178 STG-52B assessed as reduction in fungal growth at 0.1 to 3.5 mM measured for 24 days by drop dilution assay relative to control; type: functional; details: dose 0.1-3.5 mM, time 24.0 day; outline: as §1
[9] = Subchronic toxicity in ip dosed mouse administered for 5 days and observed for 4 weeks; type: organism-based; details: in vivo
Aspergillus versicolor [10] = test: Antifungal activity against Aspergillus versicolor SRX7729174 STG-25G assessed as reduction in fungal growth at 0.1 to 3.5 mM measured for 24 days by drop dilution assay relative to control; type: functional; details: dose 0.1-3.5 mM, time 24.0 day; outline: as §1
[11] = Acute toxicity in ip dosed mouse administered for 5 days and observed for 4 weeks; type: organism-based; details: in vivo
[12] = Subchronic toxicity in ip dosed mouse assessed as delayed effect administered for 5 days and observed for 4 weeks; type: organism-based; details: in vivo
Bacillus subtilis = test: Antibacterial activity against Bacillus subtilis ATCC 6633; type: functional; outline: as §3
[13] = Antifungal activity against Cladosporium-parahalotolerans SRX7729188 STG-93B assessed as reduction in fungal growth at 3 mM measured upto 48 days by drop dilution assay relative to control; type: functional; details: time day <=48; outline: as §2
Aspergillus [14] = test: Antifungal activity against Aspergillus SRX7729186 STG-93W assessed as reduction in fungal growth at 3 mM measured upto 48 days by drop dilution assay relative to control; type: functional; details: time day <=48; outline: as §2
[15] = Antifungal activity against Ulocladium chartarum SRX7729176 STG-36 assessed as reduction in fungal growth at 3 mM measured upto 48 days by drop dilution assay relative to control; type: functional; details: Alternaria chartarum, time day <=48; outline: as §2
[16] = system: Cladosporium parahalotolerans; test: Antifungal activity against Cladosporium-parahalotolerans SRX7729188 STG-93B assessed as reduction in fungal growth at 0.1 to 3.5 mM measured for 24 days by drop dilution assay relative to control; type: functional; details: dose 0.1-3.5 mM, time 24.0 day; outline: as §1
[17] = system: Mycolicibacterium smegmatis; test: Antibacterial activity against Mycobacterium smegmatis mc2155; type: functional
Outline: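 Strains were grown in modified Gause's nutrient medium N 2 at 10⁶ cells/ml. The compound was dissolved in 50% aqueous methanol and added at 10 volume percent of the medium. Controls were untreated cultures, medium with the solvent mixture, and clinical antibiotics.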

Alternaria chartarum = test: Antifungal activity against Ulocladium chartarum SRX7729176 STG-36 assessed as reduction in fungal growth at 0.1 to 3.5 mM measured for 24 days by drop dilution assay relative to control; type: functional; details: dose 0.1-3.5 mM, time 24.0 day; outline: as §1
Aspergillus versicolor [18] = test: Antifungal activity against Aspergillus versicolor SRX7729174 STG-25G assessed as reduction in fungal growth at 3 mM measured upto 48 days by drop dilution assay relative to control; type: functional; details: time day <=48; outline: as §2
[19] = Antifungal activity against Aspergillus-amoenus SRX7729194 STG-106 assessed as reduction in fungal growth at 3 mM measured upto 48 days by drop dilution assay relative to control; type: functional; details: time day <=48; outline: as §2
Aspergillus versicolor [20] = test: Antifungal activity against Aspergillus versicolor SRX7729182 STG-25G assessed as reduction in fungal growth at 3 mM measured upto 48 days by drop dilution assay relative to control; type: functional; details: time day <=48; outline: as §2
[21] = Antifungal activity against Microascus-paisii SRX7729192 STG-103 assessed as reduction in fungal growth at 3 mM measured upto 48 days by drop dilution assay relative to control; type: functional; details: time day <=48; outline: as §2
[22] = system: Simplicillium lamellicola; test: Antifungal activity against Simplicilium-lamellicola SRX772919 STG-96 assessed as reduction in fungal growth at 0.1 to 3.5 mM measured for 24 days by drop dilution assay relative to control; type: functional; details: dose 0.1-3.5 mM, time 24.0 day; outline: as §1
[23] = system: Leuconostoc mesenteroides; test: Antibacterial activity against Leuconostoc mesenteroides VKPM B-4177; type: functional; outline: as §3
[24] = Cytotoxicity against human A549 cells by MTT assay; type: cell-based
Outline: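 Adherent A549 cells passaged in DMEM with 10% fetal calf serum and 2 mM glutamine, at 37 °C, 5% CO2, 90% humidity. MTT test. CC50 is the concentration that inhibits culture growth by 50%.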

Staphylococcus aureus [25] = test: Antibacterial activity against Staphylococcus aureus INA 00761; type: functional; outline: as §3
[26] = Chemical stability of compound in pH 7.5 at 5 mg measured after 7 days by TLC analysis; type: physicochemical; details: pH 7.5, 168 h, time 7 day
Outline: (§4)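 Compound incubated at 37 °C in 0.2 M glycine/HCl (pH 2.2), 0.1 M potassium phosphate (pH 7.5) or 0.2 M glycine/NaOH (pH 9.0). Followed for 24 h and up to over a week.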

[27] = Aqueous solubility of compound; type: physicochemical; details: buffer
[28] = Chemical stability of compound in pH 2.2 at 5 mg measured after 7 days by TLC analysis; type: physicochemical; details: pH 2.2, 168 h, time 7 day; outline: as §4
[29] = Metabolic stability in human serum assessed as half life at 100 mM measured for 24 hrs by HPLC/TLC analysis; type: ADME, cell-free
[30] = Chemical stability of compound in pH 9 at 5 mg measured after 24 hrs by TLC analysis; type: physicochemical; details: pH 9, 24 h; outline: as §4

SMILES | inhibition (Aspergillus creber) | inhibition (Aspergillus versicolor [1]) | MIC [3] [µM] | MIC (Staphylococcus aureus [4]) [µM] | MIC (Micrococcus luteus) [µM] | inhibition (Aspergillus amoenus) | inhibition (Aspergillus [7]) | inhibition [8] | inhibition (Aspergillus versicolor [10]) | MIC (Bacillus subtilis) [µM] | inhibition [16] | MIC [17] [µM] | inhibition (Alternaria chartarum) | MIC [23] [µM] | CC50 [24] [µM] | MIC (Staphylococcus aureus [25]) [µM] | Stabilty [26] | solubility [27] | Stabilty [28] | half-life [29] [h] | also measured
CCCCCCCCCCCCNc1nc(=O)n([C@H]2C[C@H](O)[C@@H](CO)O2)cc1C | Active | Active | 24 (≈ 9.83 µg/mL) | 48 (≈ 19.7 µg/mL) | 24 (≈ 9.83 µg/mL) | Active | Active | Active | Active | 24 (≈ 9.83 µg/mL) | Active | 24 (≈ 9.83 µg/mL) | Active | 24 (≈ 9.83 µg/mL) | 158 | 48 (≈ 19.7 µg/mL) |  |  |  |  | inhibition at 3000 µM [2]: 100%; inhibition (Microascus paisii): Active; inhibition at 3000 µM [5]: 100%; inhibition at 3000 µM [6]: 100%; LD50 at 672 h [9]: 215 mg/kg; LD50 at 672 h [11]: 270 mg/kg; LD50 at 672 h [12]: 200 mg/kg; inhibition at 3000 µM [13]: 100%; inhibition at 3000 µM (Aspergillus [14]): 100%; inhibition at 3000 µM [15]: 100%; inhibition at 3000 µM (Aspergillus versicolor [18]): 100%; inhibition at 3000 µM [19]: 100%; inhibition at 3000 µM (Aspergillus versicolor [20]): 100%; inhibition at 3000 µM [21]: 100%; inhibition [22]: Active
CCCCCCCCCCCCNc1nc(=O)n([C@H]2C[C@H](OC(=O)OCCOCCOCCO)[C@@H](CO)O2)cc1C |  |  | 68 (≈ 39.8 µg/mL) | 50 (≈ 29.3 µg/mL) | 50 (≈ 29.3 µg/mL) |  |  |  |  | 68 (≈ 39.8 µg/mL) |  | 68 (≈ 39.8 µg/mL) |  | 68 (≈ 39.8 µg/mL) | 90 | 50 (≈ 29.3 µg/mL) | Stable | Soluble | Stable | ≥ 24 | Stabilty [30]: Stable
CCCCCCCCCCNc1nc(=O)n([C@H]2C[C@H](OC(=O)OCCOCCOCCO)[C@@H](CO)O2)cc1C | inactive | inactive | 54 (≈ 30.1 µg/mL) | 54 (≈ 30.1 µg/mL) | > 45 | inactive | inactive | inactive | inactive | 90 (≈ 50.2 µg/mL) | inactive | 54 (≈ 30.1 µg/mL) | inactive | 90 (≈ 50.2 µg/mL) | 90 | 54 (≈ 30.1 µg/mL) | Stable | Soluble | Stable | ≥ 24 | Stabilty [30]: Stable
